Test results: publication PMC7498158 (Journal of Medicinal Chemistry, 2020)

System: PLAAT2–5
Experiment: gel-based competitive ABPP, statements for all tested PLAAT members
Type: biochemical, human
Details: 10 μM inhibitor, 30 min; active = residual protein labeling ≤50%
Summary of the method: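 Human PLAAT cDNA (C-terminal FLAG, pcDNA3.1) was PEI-transfected into HEK293T; cytosol came from a 100,000g spin. Cytosol was preincubated with test compound (30 min, rt), then MB064 (20 min, rt). Conditions: PLAAT2 0.25 μg/μL, 250 nM; PLAAT3 0.5 μg/μL, 250 nM; PLAAT4/5 1 μg/μL, 500 nM. In-gel fluorescence was normalized to Coomassie, in triplicate. Single-concentration screen or IC50 from dose–response curves.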

| SMILES | activity on PLAAT2–5 (in words) |
| --- | --- |
| O=C(NCc1ccccc1)C(F)(F)C(O)CCc1ccccc1 (stereo not drawn) [Compound 3] | inactive |
| CCOC(=O)C(F)(F)C(O)CCc1ccccc1 (stereo not drawn) [Compound 4] | inactive |
| CN(CCc1ccccc1)C(=O)C(=O)CCc1ccc(Cl)cc1 [Compound 12] | complete loss of activity |
| O=C(CCc1ccc(Cl)cc1)C(=O)N1CCCCC1 [Compound 13] | did not show any activity |
| CN(C)C(=O)C(=O)CCc1ccc(Cl)cc1 [Compound 14] | did not show any activity |
| O=C(CCc1ccc(Cl)cc1)C(=O)N1CCOCC1 [Compound 15] | did not show any activity |
| CN1CCN(C(=O)C(=O)CCc2ccc(Cl)cc2)CC1 [Compound 16] | did not show any activity |
| COCCN(CCOC)C(=O)C(=O)CCc1ccc(Cl)cc1 [Compound 17] | did not show any activity |
| CCN(CCc1ccccc1)C(=O)C(=O)CCc1ccc(Cl)cc1 [Compound 22] | did not show any activity |
| O=C(NCCc1ccccc1)C(O)CCc1ccc(Cl)cc1 (stereo not drawn) [Compound 23, 4-(4-Chlorophenyl)-2-hydroxy-N-phenethylbutanamide] | no activity |

Same assay, conditions: focused library screen

| SMILES | hit potency for all tested PLAAT members (in words) |
| --- | --- |
| O=C(CCc1ccc(Cl)cc1)C(=O)NCCc1ccccc1 [Compound 1, 4-(4-Chlorophenyl)-2-oxo-N-phenethylbutanamide] | submicromolar |
| O=C(CCc1ccc(Cl)cc1)C(=O)NCCCCc1ccccc1 [Compound 2] | submicromolar |
